# ChEMBL document CHEMBL1177864, “Synthesis and biological evaluation of some thio containing pyrrolo [2,3-d]pyrimidine derivatives for their anti-inflammatory and anti-microbial activities” (2010)
# Calls of active or inactive are those of the source. The rule behind the calls is not given here.
# Experiments:
# Rattus norvegicus [1] = experiment: Antiinflammatory activity in Sprague-Dawley rat assessed as inhibition of carrageenan-induced paw edema at 50 to 70 mg/kg, sc administered 1 hr before carrageenan challenge measured after 2 hrs relative to control; details: dose mg/kg 50-70; route subcutaneous
# Rattus norvegicus [2] = experiment: Antiinflammatory activity in Sprague-Dawley rat assessed as inhibition of carrageenan-induced paw edema at 50 to 70 mg/kg, sc administered 1 hr before carrageenan challenge measured after 4 hrs relative to control; details: dose mg/kg 50-70; route subcutaneous
# Rattus norvegicus [3] = experiment: Antiinflammatory activity in Sprague-Dawley rat assessed as inhibition of carrageenan-induced paw edema at 50 to 70 mg/kg, sc administered 1 hr before carrageenan challenge measured after 3 hrs relative to control; details: dose mg/kg 50-70; route subcutaneous
# Rattus norvegicus [4] = experiment: Antiinflammatory activity in Sprague-Dawley rat assessed as inhibition of carrageenan-induced paw edema at 50 to 70 mg/kg, sc administered 1 hr before carrageenan challenge measured after 1 hr relative to control; format: functional; details: dose mg/kg 50-70; route subcutaneous
# Procedure, shortened: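 One hour later, baseline right hind paw volume was taken, then 0.05 mL of 1% carrageenan in sterile pyrogen-free 0.9% NaCl was injected into the plantar aponeurosis. Paw volume was read by water plethysmometer at 1, 2, 3 and 4 h. % inhibition = (1 − Rt/Rc) × 100 against carrageenan-only controls (n=5).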
# Pseudomonas aeruginosa [5] = experiment: Antimicrobial activity against Pseudomonas aeruginosa ATCC […] at 4 ug/disk by disk diffusion method; format: functional, organism-based
# Mycolicibacterium phlei [6] = experiment: Antimicrobial activity against Mycobacterium phlei ATCC 10142 at 4 ug/disk by disk diffusion method; format: functional, organism-based
# Bacillus subtilis [7] = experiment: Antimicrobial activity against Bacillus subtilis ATCC 6633 at 4 ug/disk by disk diffusion method; format: functional, organism-based
# Escherichia coli [8] = experiment: Antimicrobial activity against Escherichia coli ATCC 25922 at 4 ug/disk by disk diffusion method; format: functional, organism-based
# Candida albicans [9] = experiment: Antimicrobial activity against Candida albicans ATCC 10231 after 48 hrs by microdilution assay; format: functional; details: ATCC 10231, 48 h
# Procedure, shortened: (§1)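 MIC by microdilution following NCCLS 1997 guidelines. Compounds were serially two-fold diluted in DMSO from 1024 down to […], mixed with sterile nutrient agar, and inoculum was added to each well. MIC was read as the lowest concentration giving complete absence of macroscopic growth. Controls were DMSO, organism alone and medium alone. Bacteria were precultured on MHA at 37 °C overnight; Candida on SDA at 35 °C.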
# Staphylococcus aureus [10] = experiment: Antimicrobial activity against Staphylococcus aureus ATCC 29213 at 4 ug/disk by disk diffusion method; format: functional, organism-based
# Candida albicans [11] = experiment: Antimicrobial activity against Candida albicans ATCC 10231 at 4 ug/disk by disk diffusion method; format: functional; details: read-out: DIZ
# Bacillus subtilis [12] = experiment: Antimicrobial activity against Bacillus subtilis ATCC 6633 after 24 hrs by microdilution assay; format: functional; details: ATCC 6633, 24 h
# Procedure, shortened: (§2)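 MIC by micro-dilution per NCCLS 1997. Bacteria were subcultured overnight on Mueller-Hinton agar at 37 °C and passaged at least twice. Compounds were serially two-fold diluted in DMSO (1024 down to 16 stock levels) and mixed with sterile nutrient agar, then inoculum was added to the wells. MIC is the lowest concentration giving complete inhibition of macroscopic growth. Controls were DMSO, organism alone and medium alone.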
# Pseudomonas aeruginosa [13] = experiment: Antimicrobial activity against Pseudomonas aeruginosa ATCC […] after 24 hrs by microdilution assay; format: functional
# Procedure, shortened: as §2
# Staphylococcus aureus [14] = experiment: Antimicrobial activity against Staphylococcus aureus ATCC 29213 after 24 hrs by microdilution assay; format: functional; details: ATCC 29213, 24 h
# Procedure, shortened: as §1
# Pseudomonas aeruginosa [15] = experiment: Antimicrobial activity against Pseudomonas aeruginosa ATCC […] at 25 ug/disk by disk diffusion method; format: functional; details: read-out: DIZ
# Procedure, shortened: (§3)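 Disc diffusion sensitivity test as per Bauer et al. Bacteria were subcultured on Mueller-Hinton agar overnight at 37 °C; Candida on SDA at 35 °C for 24-48 h, each passaged at least twice. DMSO served as solvent control; amoxicillin and fluconazole were references. Read-out was the inhibition zone.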
# Escherichia coli [16] = experiment: Antimicrobial activity against Escherichia coli ATCC 25922 after 24 hrs by microdilution assay; format: functional; details: ATCC 25922, 24 h
# Procedure, shortened: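 MIC by microdilution following NCCLS 1997 guidelines. Bacteria were subcultured on Mueller-Hinton agar overnight at 37 °C and passaged at least twice. Compounds were serially two-fold diluted in DMSO (1024 down to 16), mixed with nutrient agar, and inoculated. MIC was the lowest concentration with no macroscopic growth. DMSO, organism-only and medium-only controls were included, with amoxicillin as reference.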
# Candida albicans [17] = experiment: Antimicrobial activity against Candida albicans ATCC 10231 at 25 ug/disk by disk diffusion method; format: functional, organism-based
# Procedure, shortened: as §3
# Staphylococcus aureus [18] = experiment: Antimicrobial activity against Staphylococcus aureus ATCC 29213 at 25 ug/disk by disk diffusion method; format: functional; details: read-out: DIZ
# Procedure, shortened: as §3
# Mycolicibacterium phlei [19] = experiment: Antimicrobial activity against Mycobacterium phlei ATCC 10142 at 25 ug/disk by disk diffusion method; format: functional, organism-based
# Procedure, shortened: as §3
# Bacillus subtilis [20] = experiment: Antimicrobial activity against Bacillus subtilis ATCC 6633 at 25 ug/disk by disk diffusion method; format: functional; details: read-out: DIZ
# Procedure, shortened: as §3
# Escherichia coli [21] = experiment: Antimicrobial activity against Escherichia coli ATCC 25922 at 25 ug/disk by disk diffusion method; format: functional; details: read-out: DIZ
# Procedure, shortened: as §3
# Mycolicibacterium phlei [22] = experiment: Antimicrobial activity against Mycobacterium phlei ATCC 10142 at 20 ug/disk by disk diffusion method; format: functional, organism-based
# Procedure, shortened: as §3
# Staphylococcus aureus [23] = experiment: Antimicrobial activity against Staphylococcus aureus ATCC 29213 at 20 ug/disk by disk diffusion method; format: functional, organism-based
# Procedure, shortened: as §3
# Pseudomonas aeruginosa [24] = experiment: Antimicrobial activity against Pseudomonas aeruginosa ATCC […] at 20 ug/disk by disk diffusion method; format: functional, organism-based
# Procedure, shortened: as §3
# Candida albicans [25] = experiment: Antimicrobial activity against Candida albicans ATCC 10231 at 20 ug/disk by disk diffusion method; format: functional, organism-based
# Procedure, shortened: as §3
# Escherichia coli [26] = experiment: Antimicrobial activity against Escherichia coli ATCC 25922 at 20 ug/disk by disk diffusion method; format: functional, organism-based
# Procedure, shortened: as §3
# Bacillus subtilis [27] = experiment: Antimicrobial activity against Bacillus subtilis ATCC 6633 at 20 ug/disk by disk diffusion method; format: functional; details: read-out: DIZ
# Procedure, shortened: as §3
Compound,inhibition (INH) (Rattus norvegicus [1]) [%],inhibition (INH) (Rattus norvegicus [2]) [%],inhibition (INH) (Rattus norvegicus [3]) [%],inhibition (INH) (Rattus norvegicus [4]) [%],further results
N#Cc1c(-c2ccccc2)cn(-c2ccc(Cl)c(Cl)c2)c1N,12.3,19.04,13.88,2.17,–
N#Cc1c(-c2ccccc2)c(-c2ccccc2)n(Cc2ccccc2)c1N,4.23,23.8,12.59,3.04,–
CC(C)Cc1ccc(C(C)C(=O)O)cc1 (stereo not drawn) [IBUPROFEN],45,69.52,60.66,6.08,–
N=c1c2c(-c3ccccc3)cn(-c3ccc(Cl)c(Cl)c3)c2[nH]c(=S)n1-c1ccccc1,48.07,68.57,76.83,42,–
OC(Cn1cncn1)(Cn1cncn1)c1ccc(F)cc1F [FLUCONAZOLE],–,–,–,–,diameter of the inhibition zone (DIZ) (Pseudomonas aeruginosa [5]): inactive; diameter of the inhibition zone (DIZ) (Mycolicibacterium phlei [6]): inactive; diameter of the inhibition zone (DIZ) (Bacillus subtilis [7]): inactive; diameter of the inhibition zone (DIZ) (Escherichia coli [8]): inactive; MIC (Candida albicans [9]): 512 µg/mL; diameter of the inhibition zone (DIZ) (Staphylococcus aureus [10]): inactive; zone of inhibition at 4 µg/disc (Candida albicans [11]): 20 mm
Cc1c(-n2c(-c3ccccc3)c(-c3ccccc3)c3c(=S)n4c(=O)/c(=C/c5ccccc5)sc4nc32)n(C)n(-c2ccccc2)c1=O,–,–,–,1.74,–
S=c1[nH]c(=S)c2c(-c3ccccc3)c(-c3ccccc3)n(Cc3ccccc3)c2[nH]1,5.38,27.61,13.23,2.608,MIC (Bacillus subtilis [12]): 512 µg/mL
Cc1c(-n2c(-c3ccccc3)c(-c3ccccc3)c3c(=N)n(-c4ccccc4)c(=S)[nH]c32)n(C)n(-c2ccccc2)c1=O,–,–,–,1.98,–
NNc1nc(N)c2c(-c3ccccc3)c(-c3ccccc3)n(Cc3ccccc3)c2n1,61.15,79.04,73.9,10.43,–
CC1(C)S[C@@H]2[C@H](NC(=O)[C@H](N)c3ccc(O)cc3)C(=O)N2[C@H]1C(=O)O [AMOXICILLIN],–,–,–,–,MIC (Pseudomonas aeruginosa [13]): 64 µg/mL; MIC (Staphylococcus aureus [14]): 16 µg/mL; zone of inhibition at 25 µg/disc (Pseudomonas aeruginosa [15]): 12 mm; MIC (Escherichia coli [16]): 256 µg/mL; diameter of the inhibition zone (DIZ) (Candida albicans [17]): inactive; zone of inhibition at 25 µg/disc (Staphylococcus aureus [18]): 13 mm; diameter of the inhibition zone (DIZ) (Mycolicibacterium phlei [19]): inactive; zone of inhibition at 25 µg/disc (Bacillus subtilis [20]): 12 mm; MIC (Bacillus subtilis [12]): 64 µg/mL; zone of inhibition at 25 µg/disc (Escherichia coli [21]): 13 mm
Cc1c(-n2c(-c3ccccc3)c(-c3ccccc3)c3c(=S)[nH]c(=S)[nH]c32)n(C)n(-c2ccccc2)c1=O,3.94,28.8,14.1,0,–
O=c1/c(=C/c2ccccc2)sc2nc3c(c(-c4ccccc4)c(-c4ccccc4)n3Cc3ccccc3)c(=S)n12,–,–,–,3.498,–
Nc1nc(=S)[nH]c2c1c(-c1ccccc1)cn2-c1ccc(Cl)c(Cl)c1,95.38,76.82,95.95,6.08,–
S=c1[nH]c(=S)c2c(-c3ccccc3)cn(-c3ccc(Cl)c(Cl)c3)c2[nH]1,4.48,26,12.53,1.73,–
O=c1/c(=C/c2ccccc2)sc2nc3c(c(-c4ccccc4)cn3-c3ccc(Cl)c(Cl)c3)c(=S)n12,–,–,–,0,–
Cc1c(-n2c(-c3ccccc3)c(-c3ccccc3)c3c(N)nc(=S)[nH]c32)n(C)n(-c2ccccc2)c1=O,0,64.28,73.34,0,–
Cc1c(-n2c(N)c(C#N)c(-c3ccccc3)c2-c2ccccc2)n(C)n(-c2ccccc2)c1=O,36.53,64.68,62.62,9.5,diameter of the inhibition zone (DIZ) (Mycolicibacterium phlei [22]): inactive; diameter of the inhibition zone (DIZ) (Staphylococcus aureus [23]): inactive; diameter of the inhibition zone (DIZ) (Pseudomonas aeruginosa [24]): inactive; diameter of the inhibition zone (DIZ) (Candida albicans [25]): inactive; MIC (Bacillus subtilis [12]): 512 µg/mL; diameter of the inhibition zone (DIZ) (Escherichia coli [26]): inactive; zone of inhibition at 20 µg/disc (Bacillus subtilis [27]): 10 mm
NNc1nc(N)c2c(-c3ccccc3)cn(-c3ccc(Cl)c(Cl)c3)c2n1,30,67.43,95.58,14.78,–
Nc1nc(=S)[nH]c2c1c(-c1ccccc1)c(-c1ccccc1)n2Cc1ccccc1,3.84,24.76,13.97,1.73,MIC (Staphylococcus aureus [14]): 256 µg/mL; MIC (Bacillus subtilis [12]): 512 µg/mL
